Source: ChEMBL document CHEMBL1671628, “Cell density and cell aging as factors modulating antifungal resistance of Candida albicans biofilms” (2008)
Values after ≈ are worked out from the molar mass of the structure shown.

Key:
[1] = system: Candida albicans; assay: Antifungal activity against 10^7 cells/ml wild-type Candida albicans BF-1 planktonic cells by XTT reduction assay; type: functional
Summary of the method: (§1)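 High-density planktonic suspensions (10^7 or 10^8 cells/ml) added to serially double-diluted drugs as in the NCCLS setup, run in parallel in RPMI 1640 + 2% glucose and YNB + 100 mM glucose. Viability read by XTT (1 mg/ml) with menadione (0.4 mM stock, 5:1), 3 h dark at 37°C, A490 minus blank wells. MIC50 = lowest concentration giving 50% reduction versus drug-free control.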

[2] = system: Candida albicans; assay: Antifungal activity against 48 hrs cultures of 10^7 cells/ml biofilm-derived Candida albicans BF-1 planktonic cells hrs by XTT reduction method; type: functional; settings: BF-1, 48 h
Summary of the method: (§2)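 Biofilms grown from 1 × 10^7 cells/ml (YNB + 100 mM glucose, 1.5 h adherence, 37°C, 75 rpm) for 24 or 48 h, washed, scraped and moved to wells of serially double-diluted drugs. Incubated with drug 24 or 48 h, then XTT–menadione read at 490 nm. MIC50 = 50% reduction versus drug-free control.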

[3] = system: Candida albicans; assay: Antifungal activity against 10^5 cells/ml Candida albicans ATCC 90028 by EUCAST method; type: functional
Summary of the method: (§3)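 EUCAST AFST planktonic broth microdilution: RPMI 1640 plus 2% glucose, inoculum 0.5 × 10^5 to 2.5 × 10^5 cells/ml, twofold drug dilutions. Performed on three different occasions.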

[4] = system: Candida albicans; assay: Antifungal activity against 10^3 cells/ml Candida albicans SC5314 by NCCLS method; type: functional
Summary of the method: (§4)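 Planktonic broth microdilution per NCCLS (CLSI): inoculum from 24-h SDA cultures adjusted to 0.5 McFarland at 520 nm, diluted in RPMI 1640 to about 0.5 × 10^3 to 2.5 × 10^3 cells/ml. Cells exposed to twofold drug dilutions, incubated 35°C for 48 h, then MIC read. Three separate occasions.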

[5] = system: Candida albicans; assay: Ratio of MIC for 10^8 cells/ml wild-type Candida albicans BF-1 to MIC for 10^7 cells/ml wild-type Candida albicans BF-1 grown as planktonic cells; type: functional; summary of the method: as §1
[6] = system: Candida albicans; assay: Antifungal activity against 48 hrs cultures of 10^7 cells/ml Candida albicans BF-1 biofilms by XTT reduction method; type: functional; settings: BF-1, 48 h
Summary of the method: (§5)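 Washed late-exponential cells at 1 × 10^7 cells/ml in YNB + 100 mM glucose were adhered 1.5 h at 37°C with shaking at 75 rpm, washed, then grown 24 or 48 h at 37°C, 75 rpm. Biofilms were washed and exposed 24 or 48 h at 37°C to twofold dilutions in RPMI + 2% glucose. Read by XTT at A490. MIC50 is 50% reduction vs drug-free control. Three experiments, four replicates.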

[7] = system: Candida albicans; assay: Antifungal activity against 24 hrs cultures of 10^7 cells/ml Candida albicans BF-1 planktonic cells by XTT reduction method; type: functional; settings: BF-1, 24 h
Summary of the method: (§6)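 Age-matched planktonic cultures were grown from the same 1 × 10^7 cells/ml YNB + 100 mM glucose suspension under the biofilm conditions for 24 or 48 h. They were tested against twofold drug dilutions by XTT reduction (3 h at 37°C in the dark, A490 minus blank). MIC50 is 50% reduction vs drug-free control.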

[8] = system: Candida albicans; assay: Antifungal activity against 24 hrs cultures of 10^7 cells/ml Candida albicans ATCC 90028 biofilms by XTT reduction method; type: functional; settings: ATCC 90028, 24 h; summary of the method: as §5
[9] = system: Candida albicans; assay: Antifungal activity against 24 hrs cultures of 10^7 cells/ml Candida albicans SC5314 biofilms by XTT reduction assay; type: functional; settings: SC5314, 24 h; summary of the method: as §5
[10] = system: Candida albicans; assay: Antifungal activity against 10^7 cells/ml Candida albicans ATCC 90028 planktonic cells by XTT reduction assay; type: functional; summary of the method: as §1
[11] = system: Candida albicans; assay: Antifungal activity against 10^8 cells/ml Candida albicans SC5314 planktonic cells by XTT reduction assay; type: functional; summary of the method: as §1
[12] = system: Candida albicans; assay: Antifungal activity against 10^5 cells/ml wild-type Candida albicans BF-1 by EUCAST method; type: functional; summary of the method: as §3
[13] = system: Candida albicans; assay: Antifungal activity against 48 hrs cultures of 10^7 cells/ml Candida albicans ATCC 90028 biofilms by XTT reduction method; type: functional; settings: ATCC 90028, 48 h; summary of the method: as §5
[14] = system: Candida albicans; assay: Antifungal activity against 24 hrs cultures of 10^7 cells/ml Candida albicans ATCC 90028 biofilms by XTT reduction assay; type: functional; settings: ATCC 90028, 24 h; summary of the method: as §5
[15] = system: Candida albicans; assay: Antifungal activity against 10^8 cells/ml wild-type Candida albicans BF-1 planktonic cells by XTT reduction assay; type: functional
Summary of the method: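 Planktonic suspensions at 1 × 10^8 cells/ml added to twofold serial drug dilutions in 96-well plates (NCCLS format). Run in parallel in RPMI 1640 + 2% glucose and YNB + 100 mM glucose. Readout by XTT reduction: XTT–menadione in PBS, 3 h at 37°C in the dark, A490 minus blank. MIC50 is 50% reduction vs drug-free control.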

[16] = system: Candida albicans; assay: Antifungal activity against 24 hrs cultures of 10^7 cells/ml biofilm-derived Candida albicans ATCC 90028 planktonic cells hrs by XTT reduction method; type: functional; settings: ATCC 90028, 24 h; summary of the method: as §2
[17] = system: Candida albicans; assay: Antifungal activity against 24 hrs cultures of 10^7 cells/ml Candida albicans BF-1 biofilms by XTT reduction method; type: functional; settings: BF-1, 24 h; summary of the method: as §5
[18] = system: Candida albicans; assay: Antifungal activity against 48 hrs cultures of 10^7 cells/ml Candida albicans BF-1 planktonic cells by XTT reduction method; type: functional; settings: BF-1, 48 h; summary of the method: as §6
[19] = system: Candida albicans; assay: Antifungal activity against 24 hrs cultures of 10^7 cells/ml biofilm-derived Candida albicans BF-1 planktonic cells hrs by XTT reduction method; type: functional; settings: BF-1, 24 h
Summary of the method: (§7)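 Biofilms grown 24 or 48 h from 1 × 10^7 cells/ml were washed, scraped and transferred into plates of twofold serially diluted drugs. They were incubated 24 or 48 h. MIC was read by XTT reduction (3 h at 37°C in the dark, A490 minus blank) as 50% reduction vs drug-free control.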

[20] = system: Candida albicans; assay: Antifungal activity against 48 hrs cultures of 10^7 cells/ml biofilm-derived Candida albicans ATCC 90028 planktonic cells hrs by XTT reduction method; type: functional; settings: ATCC 90028, 48 h; summary of the method: as §7
[21] = system: Candida albicans; assay: Antifungal activity against 10^3 cells/ml Candida albicans ATCC 90028 by NCCLS method; type: functional; summary of the method: as §4
[22] = system: Candida albicans; assay: Antifungal activity against 24 hrs cultures of 10^7 cells/ml wild-type Candida albicans BF-1 biofilms by XTT reduction assay; type: functional; settings: BF-1, 24 h; summary of the method: as §5
[23] = system: Candida albicans; assay: Antifungal activity against 10^8 cells/ml Candida albicans ATCC 90028 planktonic cells by XTT reduction assay; type: functional; summary of the method: as §1
[24] = system: Candida albicans; assay: Antifungal activity against 48 hrs cultures of 10^8 cells/ml wild-type Candida albicans BF-1 biofilms by XTT reduction assay; settings: BF-1, 48 h
[25] = system: Candida albicans; assay: Antifungal activity against 48 hrs cultures of 10^7 cells/ml Candida albicans ATCC 90028 planktonic cells by XTT reduction method; type: functional; settings: ATCC 90028, 48 h; summary of the method: as §6
[26] = system: Candida albicans; assay: Antifungal activity against 10^3 cells/ml wild-type Candida albicans BF-1 by NCCLS method; type: functional; summary of the method: as §4
[27] = system: Candida albicans; assay: Antifungal activity against 48 hrs cultures of 10^8 cells/ml Candida albicans ATCC 90028 biofilms by XTT reduction assay; settings: ATCC 90028, 48 h
[28] = system: Candida albicans; assay: Antifungal activity against 24 hrs cultures of 10^7 cells/ml Candida albicans ATCC 90028 planktonic cells by XTT reduction method; type: functional; settings: ATCC 90028, 24 h
Summary of the method: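 Standard 1 × 10^7 cells/ml suspension in YNB + 100 mM glucose propagated planktonically 24 h alongside age-matched biofilms, then exposed to twofold drug dilutions. Metabolic activity read by XTT–menadione reduction, 3 h dark, 37°C, A490 background-subtracted. MIC50 is the 50% reduction point versus drug-free control.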

Structure (SMILES) | MIC [1] [µg/mL] | MIC [2] [µg/mL] | MIC [3] [µg/mL] | MIC [4] [µg/mL] | Ratio [5] | MIC [6] [µg/mL] | MIC [7] [µg/mL] | MIC [8] [µg/mL] | MIC [9] [µg/mL] | MIC [10] [µg/mL] | MIC [11] [µg/mL] | MIC [12] [µg/mL] | MIC [13] [µg/mL] | MIC [14] [µg/mL] | MIC [15] [µg/mL] | MIC [16] [µg/mL] | MIC [17] [µg/mL] | MIC [18] [µg/mL] | MIC [19] [µg/mL] | MIC [20] [µg/mL] | other results
Nc1nc(=O)[nH]cc1F [FLUCYTOSINE] | 6.5 (≈ 50.4 µM) | > 420 | 0.8 (≈ 6.2 µM) | 0.8 (≈ 6.2 µM) | >1000 | > 420 | > 420 | > 420 | > 420 | 6.5 (≈ 50.4 µM) | > 420 | 0.8 (≈ 6.2 µM) | > 420 | > 420 | > 420 | > 420 | > 420 | > 420 | > 420 | > 420 | MIC [21]: 0.8 µg/mL (≈ 6.2 µM); MIC [22]: > 420 µg/mL; MIC [23]: > 420 µg/mL; MIC [24]: > 420 µg/mL; MIC [25]: > 420 µg/mL; MIC [26]: 0.8 µg/mL (≈ 6.2 µM); MIC [27]: > 420 µg/mL; MIC [28]: > 420 µg/mL
CC(=O)N1CCN(c2ccc(OCC3COC(Cn4ccnc4)(c4ccc(Cl)cc4Cl)O3)cc2)CC1 (stereo unspecified) [KETOCONAZOLE] | 16 (≈ 30.1 µM) | > 64 | 0.125 (≈ 0.235 µM) | 0.125 (≈ 0.235 µM) | 256 | > 64 | 16 (≈ 30.1 µM) | > 64 | > 64 | 8 (≈ 15.1 µM) | > 64 | 0.125 (≈ 0.235 µM) | > 64 | 64 (≈ 120 µM) | > 64 | > 64 | > 64 | > 64 | > 64 | > 64 | MIC [21]: 0.125 µg/mL (≈ 0.235 µM); MIC [22]: > 64 µg/mL; MIC [23]: 64 µg/mL (≈ 120 µM); MIC [24]: > 64 µg/mL; MIC [25]: > 64 µg/mL; MIC [26]: 0.125 µg/mL (≈ 0.235 µM); MIC [27]: 64 µg/mL (≈ 120 µM); MIC [28]: 8 µg/mL (≈ 15.1 µM)
